In ChEMBL document CHEMBL1149586 (Bioorg Med Chem, 2007):

Assays:
Stromelysin-1 = Stromelysin-1 (Homo sapiens, UniProt P08254); experiment: Inhibition of MMP3
[1] = molecular target: 72 kDa type IV collagenase (Homo sapiens, UniProt P08253); experiment: Inhibition of MMP2
How it was run: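 Incubated with compound at 1 to 5000 nM. Started with a fluorogenic quenched peptide substrate (1–10 nM). Initial hydrolysis rate, with (Vi) and without (Vo) compound, was followed by fluorescence.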

[2] = molecular target: Matrix metalloproteinase-14 (Homo sapiens, UniProt P50281); experiment: Inhibition of MMP14
Neutrophil collagenase = Neutrophil collagenase (Homo sapiens, UniProt P22894); experiment: Inhibition of MMP8
How it was run: (§1)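 Human recombinant pro-enzymes, freshly activated with p-aminophenylmercuric acetate at 37 °C for 2 h. Used at 0.6 nM for MMP-13 and 3.8 nM for MMP-8. Incubated with compound from 1 to 5000 nM. Assay began with addition of a fluorogenic substrate (1–10 nM). Initial rates of peptide cleavage were measured fluorimetrically, with (Vi) and without (Vo) compound.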

Interstitial collagenase = molecular target: T1, Interstitial collagenase (Homo sapiens, UniProt P03956); experiment: Inhibition of MMP1
T1 sequence (P03956 whole entry): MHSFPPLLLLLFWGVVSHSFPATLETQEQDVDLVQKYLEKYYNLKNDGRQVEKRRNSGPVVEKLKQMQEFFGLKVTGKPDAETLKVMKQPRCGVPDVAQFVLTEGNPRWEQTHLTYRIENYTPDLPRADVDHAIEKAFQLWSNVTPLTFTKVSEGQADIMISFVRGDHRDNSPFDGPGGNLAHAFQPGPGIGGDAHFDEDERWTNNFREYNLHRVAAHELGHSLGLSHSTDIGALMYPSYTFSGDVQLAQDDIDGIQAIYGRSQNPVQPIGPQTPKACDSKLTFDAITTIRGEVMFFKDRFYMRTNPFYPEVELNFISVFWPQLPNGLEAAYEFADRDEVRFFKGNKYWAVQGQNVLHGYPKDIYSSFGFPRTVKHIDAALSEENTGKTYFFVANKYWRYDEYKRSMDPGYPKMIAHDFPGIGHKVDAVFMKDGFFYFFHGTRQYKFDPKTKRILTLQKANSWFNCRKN

Collagenase 3 = Collagenase 3 (Homo sapiens, UniProt P45452); experiment: Inhibition of MMP13; how it was run: as §1
[3] = molecular target: Matrix metalloproteinase-9 (Homo sapiens, UniProt P14780); experiment: Inhibition of MMP9
Chain of Matrix metalloproteinase-9 (P14780 whole entry): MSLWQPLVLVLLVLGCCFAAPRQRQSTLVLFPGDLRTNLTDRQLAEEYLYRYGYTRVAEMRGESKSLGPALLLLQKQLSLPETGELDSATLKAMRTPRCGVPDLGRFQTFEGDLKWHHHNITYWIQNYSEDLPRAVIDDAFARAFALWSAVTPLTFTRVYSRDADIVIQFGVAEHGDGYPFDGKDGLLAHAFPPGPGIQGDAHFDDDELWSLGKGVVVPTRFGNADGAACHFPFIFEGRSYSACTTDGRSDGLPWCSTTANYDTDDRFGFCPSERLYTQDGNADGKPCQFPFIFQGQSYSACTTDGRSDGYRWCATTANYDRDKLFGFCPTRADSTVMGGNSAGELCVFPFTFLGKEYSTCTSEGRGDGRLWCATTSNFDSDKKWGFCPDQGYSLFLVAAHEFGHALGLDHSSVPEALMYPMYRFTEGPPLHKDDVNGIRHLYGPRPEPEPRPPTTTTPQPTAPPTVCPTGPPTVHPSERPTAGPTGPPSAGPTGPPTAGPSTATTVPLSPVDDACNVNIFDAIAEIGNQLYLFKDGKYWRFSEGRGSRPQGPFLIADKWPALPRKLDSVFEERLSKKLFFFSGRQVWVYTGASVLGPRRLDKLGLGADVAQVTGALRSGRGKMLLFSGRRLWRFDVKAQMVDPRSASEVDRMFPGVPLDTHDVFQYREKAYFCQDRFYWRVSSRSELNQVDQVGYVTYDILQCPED

Chain of Stromelysin-1 (P08254 whole entry): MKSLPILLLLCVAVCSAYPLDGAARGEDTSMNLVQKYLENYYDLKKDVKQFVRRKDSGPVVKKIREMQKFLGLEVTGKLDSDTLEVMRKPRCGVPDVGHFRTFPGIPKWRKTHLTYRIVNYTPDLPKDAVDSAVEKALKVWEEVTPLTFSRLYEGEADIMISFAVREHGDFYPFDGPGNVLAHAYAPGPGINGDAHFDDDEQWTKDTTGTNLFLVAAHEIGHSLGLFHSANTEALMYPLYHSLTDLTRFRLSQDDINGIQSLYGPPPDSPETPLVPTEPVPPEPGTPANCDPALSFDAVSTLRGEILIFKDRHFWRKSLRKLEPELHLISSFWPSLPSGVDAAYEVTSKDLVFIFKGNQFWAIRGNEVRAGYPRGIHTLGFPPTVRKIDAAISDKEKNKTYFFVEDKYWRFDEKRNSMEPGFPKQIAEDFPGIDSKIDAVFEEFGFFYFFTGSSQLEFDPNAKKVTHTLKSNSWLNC
Chain of 72 kDa type IV collagenase (P08253 whole entry): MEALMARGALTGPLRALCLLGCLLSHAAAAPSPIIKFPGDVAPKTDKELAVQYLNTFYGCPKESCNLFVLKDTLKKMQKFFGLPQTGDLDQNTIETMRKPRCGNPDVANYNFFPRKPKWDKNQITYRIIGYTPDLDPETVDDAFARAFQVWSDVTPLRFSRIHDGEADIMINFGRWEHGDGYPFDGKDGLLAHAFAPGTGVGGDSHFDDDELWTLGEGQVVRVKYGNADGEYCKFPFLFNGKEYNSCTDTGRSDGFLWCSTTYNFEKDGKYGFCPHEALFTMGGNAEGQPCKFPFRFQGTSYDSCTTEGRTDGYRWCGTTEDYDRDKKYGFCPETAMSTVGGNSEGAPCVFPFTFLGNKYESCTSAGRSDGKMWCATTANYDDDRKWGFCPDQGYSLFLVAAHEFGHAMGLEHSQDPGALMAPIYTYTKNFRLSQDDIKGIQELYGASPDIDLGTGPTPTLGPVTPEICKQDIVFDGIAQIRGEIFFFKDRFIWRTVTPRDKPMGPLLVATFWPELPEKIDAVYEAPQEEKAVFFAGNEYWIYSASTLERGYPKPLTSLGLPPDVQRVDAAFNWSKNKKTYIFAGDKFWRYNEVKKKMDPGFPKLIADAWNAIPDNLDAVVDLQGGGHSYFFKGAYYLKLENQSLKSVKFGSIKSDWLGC
Chain of Neutrophil collagenase (P22894 whole entry): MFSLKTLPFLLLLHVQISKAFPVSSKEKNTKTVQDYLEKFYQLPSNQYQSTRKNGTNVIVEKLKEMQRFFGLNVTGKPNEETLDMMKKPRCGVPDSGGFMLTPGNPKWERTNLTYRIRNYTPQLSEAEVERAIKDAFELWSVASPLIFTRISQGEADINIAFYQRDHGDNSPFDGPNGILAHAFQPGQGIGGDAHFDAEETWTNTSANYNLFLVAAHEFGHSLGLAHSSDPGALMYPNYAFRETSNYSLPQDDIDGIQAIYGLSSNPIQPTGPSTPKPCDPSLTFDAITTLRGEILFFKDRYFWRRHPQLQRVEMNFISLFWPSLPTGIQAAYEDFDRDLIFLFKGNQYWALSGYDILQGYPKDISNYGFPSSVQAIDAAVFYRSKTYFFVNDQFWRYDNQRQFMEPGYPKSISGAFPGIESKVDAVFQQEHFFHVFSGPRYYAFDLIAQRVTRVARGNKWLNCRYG

IC50 (Stromelysin-1)	IC50 [1]	IC50 [2]	IC50 (Neutrophil collagenase)	IC50 (Interstitial collagenase)	IC50 (Collagenase 3)	IC50 [3]	SMILES
> 10000 nM	123 nM	2660 nM	101 nM	32000 nM	122 nM	> 10000 nM	CCCCCC/C=C(\CC(=O)NO)C(=O)N[C@@H](Cc1c[nH]c2ccccc12)C(=O)NC
8610 nM	78500 nM	913 nM	–	984 nM	–	974 nM	C/C=C/C=C(\CC(=O)NO)C(=O)N[C@@H](Cc1c[nH]c2ccccc12)C(=O)NC
21000 nM	120 nM	2490 nM	–	1240 nM	–	38 nM	CNC(=O)[C@H](Cc1c[nH]c2ccccc12)NC(=O)/C(=C/C=C/c1ccccc1)CC(=O)NO
1920 nM	280 nM	53100 nM	–	9130 nM	–	45 nM	CNC(=O)[C@H](Cc1c[nH]c2ccccc12)NC(=O)/C(=C/CCc1ccccc1)CC(=O)NO
–	9.2 nM	10 nM	–	18 nM	–	17 nM	CNC(=O)[C@H](Cc1c[nH]c2ccccc12)NC(=O)/C(=C/C(C)C)CC(=O)NO
–	–	13.4 nM	–	–	–	–	CNC(=O)[C@H](Cc1c[nH]c2ccccc12)NC(=O)[C@@H](CC(=O)NO)CC(C)C [ILOMASTAT]
